Experimental data as given in ChEMBL document CHEMBL1158829, “Oxygenated pimarane diterpenes from Kaempferia marginata” (J Nat Prod, 2005).
Converted amounts (≈) assume the structure as drawn.

Legend:
[1] = tested on: Mycobacterium tuberculosis; assay: Antitubercular activity against Mycobacterium tuberculosis H37Ra after 4 days by microplate alamar blue assay; assay type: functional; settings: 96 h
Summary of the method: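 Mycobacterium tuberculosis H37Ra tested by Microplate Alamar Blue Assay, reporting minimum inhibitory concentration (MIC). Rifampicin, kanamycin and isoniazid were the positive controls.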

Plasmodium falciparum = assay: Antimalarial activity against multidrug-resistant Plasmodium falciparum K1 after 42 hrs by [3H]hypoxanthine uptake; assay type: functional, organism-based
Summary of the method: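 Plasmodium falciparum K1 (multidrug-resistant) was kept in continuous culture. In vitro activity was quantified with a microculture radioisotope technique.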

Candida albicans = assay: Antifungal activity against Candida albicans ATCC 90028 by XTT assay; assay type: functional, organism-based
Summary of the method: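 Candida albicans ATCC 90028 tested by a tetrazolium/formazan colorimetric method, with IC50 as the read-out. Amphotericin B served as the positive control and DMSO as the negative control.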

SMILES	MIC [1] [µg/mL]	IC50 (Plasmodium falciparum) [µg/mL]	IC50 (Candida albicans) [µg/mL]
C=C[C@]1(C)C=C2[C@H](O)C[C@H]3C(C)(C)CC[C@H](O)[C@]3(C)[C@H]2[C@H](O)C1	> 100	–	–
C=C[C@]1(C)C=C2CC[C@]3(C)[C@](C)(CCC[C@]3(C)O)[C@@]2(C)CC1	25 (≈ 82.6 µM)	–	–
C=C[C@]1(C)C=C2CC[C@H]3C(C)(C)CC[C@H](O)[C@]3(C)[C@H]2[C@H](O)C1	–	3.2 (≈ 10.5 µM)	–
C=C[C@]1(C)C=C2C(=O)C[C@H]3C(C)(C)C[C@H](O)[C@H](O)[C@]3(C)[C@H]2CC1	> 100	–	–
C=C[C@]1(C)C=C2CC[C@H]3C(C)(C)C[C@H](O)[C@H](O)[C@]3(C)[C@H]2[C@H](O)C1	> 100	8.8 (≈ 27.5 µM)	17.5 (≈ 54.6 µM)
C=C[C@]1(C)C=C2CC[C@]3(C)[C@](C)(CC[C@H](C(C)=O)[C@]3(C)O)[C@@]2(C)CC1	50 (≈ 145 µM)	–	–
